The subject of experiment [1] is SK-BR-3. Nature of the experiment: Induction of Hsp90-dependent Her2 protein degradation in Skbr3 cells after 24 hrs by ELISA. Format: functional, cell-based. The following applies: Homo sapiens, SK-BR-3, 24 h. Put shortly:
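SkBr3 cells seeded at 3000/well and attached overnight, then exposed to compounds at varying concentrations for 24 h. Cell number checked under the microscope against DMSO wells. Cells then washed, fixed and permeabilized in −20 °C methanol, and blocked with 5% BSA/PBST. Probed overnight at 4 °C with rabbit anti-Her2 (1:500), then with HRP anti-rabbit IgG (1:1000) for 2 h. Read by chemiluminescence.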
On the technique in general: ELISA stands for enzyme-linked immunosorbent assay.

Experiment [2] is described as follows: (§1) Inhibition of Hsp90-dependent luciferase renaturation in rabbit reticulocyte after 30 mins by luciferase refolding assay. Set-up: species or system Oryctolagus cuniculus. Put shortly: (§2)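 Luciferase in stability buffer (0.5 mg/mL) heat-denatured at 41 °C for 10 min. Compound in DMSO (1 μL) mixed with cold mix (Tris pH 7.7, Mg(OAc)2, KCl, ATP, creatine phosphate), creatine phosphokinase and denatured luciferase. Started with rabbit reticulocyte lysate diluted in 20 mM Tris-HCl pH 7.4/75 mM KCl. Ran 30 min at 25 °C, then luciferin/ATP buffer added and light read over 10 s. IC50 taken against DMSO control. Triplicates, at least two experiments.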

Experiment [3] relates to MCF7. The experiment in a line: Antiproliferative activity against MCF7 cells after 72 hrs. The experiment is classed as functional, cell-based. The following applies: Homo sapiens, MCF7, 72 h. Put shortly:
(§3)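 Seeded at 2000 cells/well and left to attach overnight at 37 °C, 5% CO2. MCF-7 cells kept in 1:1 DMEM:Ham's F-12 with non-essential amino acids, 2 mM L-glutamine, pen/strep and 10% FBS. SkBr3 cells kept in McCoy's 5A with the same supplements. Compounds added over a range of concentrations in DMSO (1% final). After 72 h, viable cells counted by MTS/PMS. 1% DMSO wells set as 100% proliferation.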

Experiment [4] deals with SK-BR-3. The experiment in a line: Antiproliferative activity against SkBr3 cells after 72 hrs. The experiment is classed as functional, cell-based. The following applies: Homo sapiens, SK-BR-3, 72 h. Put shortly: as §3
The species entered for experiment [5] is Oryctolagus cuniculus. Described as §1. Put shortly:
as §2

For experiment [6], the system named is MCF7. Nature of the experiment: Induction of AKT degradation in MCF7 cells. Format: functional, cell-based. The settings on record: Homo sapiens. Put shortly: (§4)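 MCF-7 cells seeded at 1×10^6 per dish and attached overnight. Compound added at varying concentrations for 36 h at 37 °C, 5% CO2. Client protein loss assessed by western blot. Controls: GA 500 nM and DMSO.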

For experiment [7], the system named is MCF7. Nature of the experiment: Induction of Raf1 degradation in MCF7 cells. The following applies: Homo sapiens. Format: functional, cell-based. Put shortly: as §4
The test system of experiment [8] is MCF7. Nature of the experiment: Induction of Her2 degradation in MCF7 cells. Format: functional, cell-based. The settings on record: Homo sapiens. Put shortly:
as §4

20 compounds from ChEMBL document CHEMBL1146364, “High-throughput assay for the identification of Hsp90 inhibitors based on Hsp90-dependent refolding of firefly luciferase” (Bioorg Med Chem, 2007) can be followed below.

Active and inactive are the calls of the source. The rule behind the calls is not given here.

The IC50 is the midpoint of a concentration-inhibition curve. As for `CCNC(=O)c1c(N)sc2c1CCCCC2`, the IC50 in experiment [1] is 44 µM; in experiment [2], 23 µM; in experiment [3], 93 µM; in experiment [4] it was 76 µM.
For `Cc1cc2nn(-c3ccc(Cl)cc3)nc2cc1NC(=O)C(C)C` the same measures were over 100 µM, 0.12 µM, over 100 µM and over 100 µM.
Taken in the same sequence, the figures for `CC1=NN(c2ccc(Cl)cc2)C(=O)C1` were over 100 µM, 2.1 µM, over 100 µM and over 100 µM.
Turning to `Nc1ncc(-c2cccs2)s1`, the concentration for half-maximal inhibition (IC50) was over 100 µM in experiment [1], 55 µM in experiment [2], over 100 µM in experiment [3] and over 100 µM in experiment [4].
With `CCc1ccc(O)c(/N=C/c2cccc(C)c2O)c1`, the IC50 in experiment [1] stood at 8.9 µM; in experiment [2] it was 7 µM; in experiment [3] it was 25 µM; in experiment [4], 9 µM.
In the case of `Oc1ccc(O)c(SCCCCN2CCOCC2)c1`, the half-maximal inhibitory concentration (IC50) in experiment [1] worked out at 4.7 µM; in experiment [2] it was 120 µM; in experiment [3], 19 µM; in experiment [4], 7.8 µM.
For `CSc1nnc2c(n1)OC=Nc1ccccc1-2` the same measures were over 100 µM, 15 µM, over 100 µM and over 100 µM.
For `C=CCOc1ccccc1/C=C1\C(=O)N(c2cccc(Cl)c2)N=C1C` the same measures were 51.6 µM, 4.5 µM, 34 µM and 39 µM.
Consider `Cc1c(Cc2ccccc2)sc(NC(=O)c2ccc([N+](=O)[O-])cc2)c1C(N)=O`, for which the IC50 in experiment [1] turned out to be 64 µM; in experiment [3], 41 µM; in experiment [4], 55 µM. Also, in experiment [5], the outcome was inactive.
For `CCOc1ccccc1NC(=O)CSc1ccccn1` the same measures were over 100 µM, over 100 µM, over 100 µM and “inactive”.
Regarding `CCOC(=O)Oc1ccc2c(c1)C(C)=CC(C)(C)N2`, the 50% inhibitory concentration (IC50) in experiment [1] was 4.4 µM; in experiment [2], 16 µM; in experiment [3], 3 µM; in experiment [4], 2.4 µM. In addition, the outcome in experiment [6], in experiment [7] and in experiment [8] was Active.
As to `Cc1nc(N)sc1-c1csc(Nc2ccccc2)n1`, the half-inhibitory concentration (IC50) in experiment [1] amounted to 61 µM; in experiment [2], 15 µM; in experiment [3] it was 44 µM; in experiment [4], 55 µM.
For `COc1ccccc1CNC(=O)c1ccc(C)cc1` the same measures were over 100 µM, 22 µM, over 100 µM and over 100 µM.
For `COc1ccc(C(=O)/C=C(\C)Nc2ccccc2O)cc1` the same measures were 21.3 µM, 15 µM, over 100 µM and 25 µM.
For `O=C(CSc1nnnn1-c1ccc(F)cc1F)Nc1ccc2c(c1)OCCO2` the same measures were over 100 µM, 4.4 µM, over 100 µM and over 100 µM.
In the case of `N#CC1=C(N)N2C(=C(C#N)C1c1cccs1)Sc1ccccc12` (stereo unspecified), the IC50 in experiment [1] is 67 µM; in experiment [2] it was 13 µM; in experiment [3], over 100 µM; in experiment [4], 42 µM.
Taken in the same sequence, the figures for `Cc1ccc(Nc2cc(C)c(O)c(C)c2)cc1` were 10.9 µM, 6.7 µM, 9.1 µM and 15 µM.
Taken in the same sequence, the figures for `Oc1c(C(Nc2cccc(Cl)c2)c2ccncc2)ccc2cccnc12` (stereo unspecified) were 33 µM, 36 µM, 4 µM and 23 µM.
Regarding `CCOc1ccc(Nc2nc(-c3sc(NC(C)=O)nc3C)cs2)cc1`, the concentration for half-maximal inhibition (IC50) in experiment [1] was 12.5 µM; in experiment [2] it was 1.9 µM; in experiment [3] it was 2.1 µM; in experiment [4] it was 15 µM. The result in experiment [6], in experiment [7] and in experiment [8] was Active.
Regarding `COc1ccc(/C=C2/SC(=O)NC2=O)cc1OC`, the IC50 in experiment [1] was over 100 µM; in experiment [2], 190 µM; in experiment [3], over 100 µM; in experiment [4], over 100 µM.
